The record followed here is ChEMBL document CHEMBL1156382, “New steroidal alkaloids from an undescribed sponge of the genus Corticium” (2001).

Structures are written as SMILES. In brackets after ≈: the same amount, converted by molar mass. Activity calls are given as the source filed them. The rule behind the calls is not given here.

One experiment has as its system Candida albicans. The experiment is described as follows: Antifungal activity against Candida albicans at 25 ug/disk by paper disk method. The following applies: read-out: IZ. The format is functional. In short, it runs like this:
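Paper disk diffusion against Candida albicans with 25 µg loaded per disk; read-out is the diameter of the clear zone of inhibition, in mm.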

Experiment [1] has as its system Nucleic Acid. The experiment is described as follows: Induction of Escherichia coli double stranded DNA cleavage at 10 ug/20 mL by gel electrophoresis. Type of experiment: nucleic-acid assay. In short, it runs like this:
(§1)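 Nucleic acids (double-stranded DNA and 16S rRNA) were isolated from E. coli and exposed to compound at 10 µg/20 mL; cleavage was scored by gel electrophoresis.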

In experiment [2] the test system is Nucleic Acid. The experiment is described as follows: Induction of Escherichia coli 16S rRNA cleavage at 10 ug/20 mL by gel electrophoresis. Type of experiment: nucleic-acid assay. In outline:
as §1

The next experiment relates to K562. Put plainly: Cytotoxicity against human K562 cells. The format is functional. The note with it: read-out: LC50 (the source's name).

With `CC(C)=C1CCN=C1C[C@@H](C)[C@H]1CC[C@H]2C3=CC[C@H]4[C@@H](O)[C@@H](N(C)C)CC[C@]4(C)[C@H]3CC[C@]12C` [LOKYSTEROLAMINE A], the zone of inhibition at 25 µg/disc in the experiment with Candida albicans worked out at 9 mm. In addition, the result in the experiment on Nucleic Acid [1] and with Nucleic Acid [2] was inactive. In addition, in the experiment with K562, the CC50 was 0.9 µg/mL (≈ 1.93 µM).
As to `CC(C)=C1CC[N+]([O-])=C1C[C@@H](C)[C@H]1CC[C@H]2C3=CC[C@H]4[C@@H](O)[C@@H](N(C)C)CC[C@]4(C)[C@H]3CC[C@]12C` [PLAKINAMINE E], in the experiment on Candida albicans, the zone of inhibition at 25 µg/disc was 12 mm. In addition, the result with Nucleic Acid [1] and in the experiment on Nucleic Acid [2] was Active. The CC50 with K562 was 0.2 µg/mL (≈ 0.414 µM).
Consider `CC(C)=C1CCN=C1C[C@@H](C)[C@H]1CC[C@H]2C3=CC[C@H]4C(=O)[C@@H](N(C)C)CC[C@]4(C)[C@H]3CC[C@]12C` [PLAKINAMINE F], for which the zone of inhibition at 25 µg/disc in the experiment on Candida albicans turned out to be 8 mm. The outcome with Nucleic Acid [1] and in the experiment with Nucleic Acid [2] was inactive. In the experiment with K562, the CC50 amounted to 1.3 µg/mL (≈ 2.8 µM).
